# Test results: ChEMBL document CHEMBL1126637, “Dicarboxylate diamide dimercaptide (N2S2) technetium-99m complexes: synthesis and biological evaluation as potential renal radiopharmaceuticals” (J Med Chem, 1993)
# Values joined by “and” are separate entries in the source; they are usually repeats but may differ in a detail not shown here. Equal entries are not always repeated.
# Tests used:
# Rattus norvegicus [1] = species: Rattus norvegicus; test: Biodistribution of the [99mTc] complex in rat blood at 10 min postinjection (3-4 rats used); format: ADME, organism-based; settings: in vivo
# Procedure, shortened: (§1)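 Male Sprague-Dawley rats (200-300 g), ketamine/xylazine anesthesia (80 mg/kg : 8 mg/kg), bladder cannulated with PE 50 tubing. Given iv via femoral vein 0.2 mL saline holding the 99mTc complex (20 µCi) co-injected with [131I]OIH (7 µCi). Percent injected dose per organ from comparing tissue radioactivity against dilutions of the injected dose, corrected for 131I spillover into the 99mTc channel; mean ±SD, 3-4 rats.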
# Rattus norvegicus [2] = species: Rattus norvegicus; test: Biodistribution of the [99mTc] complex in rat blood at 60 min postinjection (3-4 rats used); format: ADME, organism-based; settings: in vivo, 1 h; procedure, shortened: as §1
# Rattus norvegicus [3] = species: Rattus norvegicus; test: Biodistribution of the [99mTc] complex in rat heart at 10 min postinjection (3-4 rats used); format: ADME, organism-based; settings: in vivo; procedure, shortened: as §1
# Rattus norvegicus [4] = species: Rattus norvegicus; test: Biodistribution of the [99mTc] complex in rat heart at 60 min postinjection (3-4 rats used); format: ADME, organism-based; settings: in vivo, 1 h; procedure, shortened: as §1
# Rattus norvegicus [5] = species: Rattus norvegicus; test: Biodistribution of the [99mTc] complex in rat intestines at 10 min postinjection (3-4 rats used); format: ADME, organism-based, Intestine; settings: in vivo; procedure, shortened: as §1
# Rattus norvegicus [6] = species: Rattus norvegicus; test: Biodistribution of the [99mTc] complex in rat intestines at 60 min postinjection (3-4 rats used); format: ADME, organism-based, Intestine; settings: in vivo, 1 h; procedure, shortened: as §1
# Rattus norvegicus [7] = species: Rattus norvegicus; test: Biodistribution of the [99mTc] complex in rat kidney at 10 min postinjection (3-4 rats used); format: ADME, organism-based; settings: in vivo; procedure, shortened: as §1
# Rattus norvegicus [8] = species: Rattus norvegicus; test: Biodistribution of the [99mTc] complex in rat kidney at 60 min postinjection (3-4 rats used); format: ADME, organism-based; settings: in vivo, 1 h; procedure, shortened: as §1
# Rattus norvegicus [9] = species: Rattus norvegicus; test: Biodistribution of the [99mTc] complex in rat liver at 10 min postinjection (3-4 rats used); format: ADME, organism-based; settings: in vivo; procedure, shortened: as §1
# Rattus norvegicus [10] = species: Rattus norvegicus; test: Biodistribution of the [99mTc] complex in rat liver at 60 min postinjection (3-4 rats used); format: ADME, organism-based; settings: in vivo, 1 h; procedure, shortened: as §1
# Rattus norvegicus [11] = species: Rattus norvegicus; test: Biodistribution of the [99mTc] complex in rat lung at 10 min postinjection (3-4 rats used); format: ADME, organism-based; settings: in vivo; procedure, shortened: as §1
# Rattus norvegicus [12] = species: Rattus norvegicus; test: Biodistribution of the [99mTc] complex in rat lung at 60 min postinjection (3-4 rats used); format: ADME, organism-based; settings: in vivo, 1 h; procedure, shortened: as §1
# Rattus norvegicus [13] = species: Rattus norvegicus; test: Biodistribution of the [99mTc] complex in rat muscle at 10 min postinjection (3-4 rats used); format: ADME, organism-based, Muscle tissue; settings: in vivo; procedure, shortened: as §1
# Rattus norvegicus [14] = species: Rattus norvegicus; test: Biodistribution of the [99mTc] complex in rat muscle at 60 min postinjection (3-4 rats used); format: ADME, organism-based, Muscle tissue; settings: in vivo, 1 h; procedure, shortened: as §1
# Rattus norvegicus [15] = species: Rattus norvegicus; test: Biodistribution of the [99mTc] complex in rat spleen at 10 min postinjection (3-4 rats used); format: ADME, organism-based; settings: in vivo; procedure, shortened: as §1
# Rattus norvegicus [16] = species: Rattus norvegicus; test: Biodistribution of the [99mTc] complex in rat spleen at 60 min postinjection (3-4 rats used); format: ADME, organism-based; settings: in vivo, 1 h; procedure, shortened: as §1
# Rattus norvegicus [17] = species: Rattus norvegicus; test: Biodistribution of the [99mTc] complex with OIH in rat spleen at 60 min postinjection (3-4 rats used); format: ADME, organism-based; settings: in vivo, 1 h; procedure, shortened: as §1
# Monkey [18] = test: Percentage of counts in the pellet/total number of counts in both supernatant and pellet in monkey plasma (n=3); format: functional, Cercopithecidae
# Procedure, shortened: (§2)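 Plasma from male cynomolgus monkey or male Sprague-Dawley rat blood (centrifuged 4000 rpm, 5 min). 99mTc complex in 50% ethanol/H2O (1 × 10^6 counts) incubated with 1 mL plasma at 37 °C for 30 min. Precipitation with 0.4 mL 10% trichloroacetic acid, centrifuged 4000 rpm 10 min, pellet washed twice with water. Bound = pellet counts/(pellet + supernatant + washes) counts; 3 determinations, mean ± SD.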
# Rattus norvegicus [19] = species: Rattus norvegicus; test: Percentage of counts in the pellet/total number of counts in both supernatant and pellet in rat plasma (n=3); format: functional; procedure, shortened: as §2
# Rattus norvegicus [20] = species: Rattus norvegicus; test: Biodistribution of the [99mTc] complex with OIH in rat blood at 10 min postinjection (3-4 rats used); format: ADME, organism-based; settings: in vivo; procedure, shortened: as §1
# Rattus norvegicus [21] = species: Rattus norvegicus; test: Biodistribution of the [99mTc] complex with OIH in rat blood at 60 min postinjection (, 3-4 rats used); format: ADME, organism-based; settings: in vivo, 1 h; procedure, shortened: as §1
# Rattus norvegicus [22] = species: Rattus norvegicus; test: Biodistribution of the [99mTc] complex with OIH in rat intestines at 10 min postinjection (3-4 rats used); format: ADME, organism-based, Intestine; settings: in vivo; procedure, shortened: as §1
# Rattus norvegicus [23] = species: Rattus norvegicus; test: Biodistribution of the [99mTc] complex with OIH in rat intestines at 60 min postinjection (3-4 rats used); format: ADME, organism-based, Intestine; settings: in vivo, 1 h; procedure, shortened: as §1
# Rattus norvegicus [24] = species: Rattus norvegicus; test: Biodistribution of the [99mTc] complex with OIH in rat kidney at 10 min postinjection ( 3-4 rats used); format: ADME, organism-based; settings: in vivo; procedure, shortened: as §1
# Rattus norvegicus [25] = species: Rattus norvegicus; test: Biodistribution of the [99mTc] complex with OIH in rat kidney at 60 min postinjection (3-4 rats used); format: ADME, organism-based; settings: in vivo, 1 h; procedure, shortened: as §1
# Rattus norvegicus [26] = species: Rattus norvegicus; test: Biodistribution of the [99mTc] complex with OIH in rat liver at 10 min postinjection (3-4 rats used); format: ADME, organism-based; settings: in vivo; procedure, shortened: as §1
# Rattus norvegicus [27] = species: Rattus norvegicus; test: Biodistribution of the [99mTc] complex with OIH in rat liver at 60 min postinjection (3-4 rats used); format: ADME, organism-based; settings: in vivo, 1 h; procedure, shortened: as §1
# Rattus norvegicus [28] = species: Rattus norvegicus; test: Biodistribution of the [99mTc] complex with OIH in rat lung at 10 min postinjection (3-4 rats used); format: ADME, organism-based; settings: in vivo; procedure, shortened: as §1
# Rattus norvegicus [29] = species: Rattus norvegicus; test: Biodistribution of the [99mTc] complex with OIH in rat muscle at 10 min postinjection (3-4 rats used); format: ADME, organism-based, Muscle tissue; settings: in vivo; procedure, shortened: as §1
# Rattus norvegicus [30] = species: Rattus norvegicus; test: Biodistribution of the [99mTc] complex with OIH in rat muscle at 60 min postinjection (3-4 rats used); format: ADME, organism-based, Muscle tissue; settings: in vivo, 1 h; procedure, shortened: as §1
# Rattus norvegicus [31] = species: Rattus norvegicus; test: Biodistribution of the [99mTc] complex with OIH in rat spleen at 10 min postinjection (mean +/- SD, 3-4 rats used); format: ADME, organism-based; settings: in vivo; procedure, shortened: as §1
# Rattus norvegicus [32] = species: Rattus norvegicus; test: Biodistribution of the [99mTc] complex with OIH in rat heart at 10 min postinjection (3-4 rats used); format: ADME, organism-based; settings: in vivo; procedure, shortened: as §1
# Rattus norvegicus [33] = species: Rattus norvegicus; test: Biodistribution of the [99mTc] complex with OIH in rat heart at 60 min postinjection (3-4 rats used); format: ADME, organism-based; settings: in vivo, 1 h; procedure, shortened: as §1
# Monkey [34] = test: Percentage of counts in the pellet/total number of counts in both supernatant and pellet in monkey plasma; format: functional, Cercopithecidae; procedure, shortened: as §2
# Rattus norvegicus [35] = species: Rattus norvegicus; test: Percentage of counts in the pellet/total number of counts in both supernatant and pellet in rat plasma; format: functional; procedure, shortened: as §2
# Rattus norvegicus [36] = species: Rattus norvegicus; test: Biodistribution of the [99mTc] complex with OIH in rat lung at 60 min postinjection (3-4 rats used); format: ADME, organism-based; settings: in vivo, 1 h; procedure, shortened: as §1
Injected dose (Rattus norvegicus [1]) [%],Injected dose (Rattus norvegicus [2]) [%],Injected dose (Rattus norvegicus [3]) [%],Injected dose (Rattus norvegicus [4]) [%],Injected dose (Rattus norvegicus [5]) [%],Injected dose (Rattus norvegicus [6]) [%],Injected dose (Rattus norvegicus [7]) [%],Injected dose (Rattus norvegicus [8]) [%],Injected dose (Rattus norvegicus [9]) [%],Injected dose (Rattus norvegicus [10]) [%],Injected dose (Rattus norvegicus [11]) [%],Injected dose (Rattus norvegicus [12]) [%],Injected dose (Rattus norvegicus [13]) [%],Injected dose (Rattus norvegicus [14]) [%],Injected dose (Rattus norvegicus [15]) [%],Injected dose (Rattus norvegicus [16]) [%],SMILES,Injected dose (Rattus norvegicus [17]),further results
24,13.1,0.4,0.2,1.6,1.3,6,4,4.9,5,0.9,0.7,23.6,21.5,0.2,0.1,CCOC(=O)C(SC(=O)c1ccccc1)C(=O)NCCNC(=O)C(SC(=O)c1ccccc1)C(=O)OCC (stereo not drawn),0.9% and 0.2% and 0.4% and 2% and 1.6% and < 0.1%,Activity (Monkey [18]): 21.9%; Activity (Rattus norvegicus [19]): 21.4%
26.7,16.4,0.4,0.2,1.7,1.3,4.3,2.1,5,3.1,1.2,0.7,26.9,21.1,0.3,0.1,COC(=O)CC(SC(=O)c1ccccc1)C(=O)NCCNC(=O)C(CC(=O)OC)SC(=O)c1ccccc1 (stereo not drawn),< 0.1%,Injected dose (Rattus norvegicus [20]): 5.3%; Injected dose (Rattus norvegicus [21]): 0.6%; Injected dose (Rattus norvegicus [22]): 1.4%; Injected dose (Rattus norvegicus [23]): 0.8%; Injected dose (Rattus norvegicus [24]): 6.9%; Injected dose (Rattus norvegicus [25]): 0.6%; Injected dose (Rattus norvegicus [26]): 2.5%; Injected dose (Rattus norvegicus [27]): 0.3%; Injected dose (Rattus norvegicus [28]): 0.3%; Injected dose (Rattus norvegicus [29]): 9.9%; Injected dose (Rattus norvegicus [30]): 1.6%; Injected dose (Rattus norvegicus [31]): 0.1%; Injected dose (Rattus norvegicus [32]): < 0.1%; Injected dose (Rattus norvegicus [33]): < 0.1%; Activity (Monkey [34]): 26.2%; Activity (Rattus norvegicus [35]): 31.1%; Injected dose (Rattus norvegicus [36]): < 0.1%
